Measurements from ChEMBL document CHEMBL3425475, “Identification of indole inhibitors of human hematopoietic prostaglandin D2 synthase (hH-PGDS)” (Bioorg Med Chem Lett, 2015).
Values after ≈ are worked out from the molar mass of the structure shown.

Tests used:
[1] = biological target: T1, Hematopoietic prostaglandin D synthase (Homo sapiens, UniProt O60760); assay: Inhibition HPGDS in human MEG01 cells assessed as reduction in PGD2 production incubated for 30 mins followed by stimulation with 5 uM ionomycin for 30 mins by enzyme immunoassay method; type: cell-based, MEG-01
T1 sequence (O60760 whole entry): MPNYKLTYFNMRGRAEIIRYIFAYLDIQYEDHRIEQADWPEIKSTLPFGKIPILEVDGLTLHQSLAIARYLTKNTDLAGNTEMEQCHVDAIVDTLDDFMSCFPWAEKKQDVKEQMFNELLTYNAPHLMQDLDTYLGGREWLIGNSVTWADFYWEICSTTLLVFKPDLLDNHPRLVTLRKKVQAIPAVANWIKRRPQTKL
In short: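 MEG-01 cells were differentiated with 0.1 µM PMA for 16 h, then plated. Inhibitor was added in concentration response, 10 µM–0.15 nM, for 30 min at 37 °C, followed by 5 µM ionomycin for 30 min at 37 °C. Secreted PGD2 in the medium was quantified by PGD2-MOX EIA.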

[2] = Solubility of the compound; type: physicochemical
[3] = biological target: T1, Hematopoietic prostaglandin D synthase; assay: Binding affinity to human HPGDS expressed in Escherichia coli by isothermal titration calorimetry
In short: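 Recombinant wild-type hH-PGDS, expressed in E. coli and purified by cation exchange and gel filtration. Ligand, typically 500 µM at experimentally determined concentration, titrated in 2 µL aliquots into 30–40 µM protein. Reverse titrations (protein into ligand) used where ligand solubility was low. Values are means of at least two independent experiments.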

[4] = biological target: T1, Hematopoietic prostaglandin D synthase; assay: Binding affinity to human HPGDS expressed in Escherichia coli using 1-phenylpyrazole-4-carboxylic acid/6-(3-fluorophenyl)pyridine-3-carboxamide as reporter probe by ligand-observed 1D NMR T1rho binding assay
In short: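 Ligand-observed NMR displacement of reporter molecules from recombinant E. coli-expressed wild-type hH-PGDS. Active-site binding of the reporters was confirmed by competition with a known inhibitor. Kd was calculated from the extent of reporter displacement at two compound concentrations, using the experimentally determined reporter and compound concentrations in an exact mathematical expression. Values are means of at least two independent experiments.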

[5] = biological target: T1, Hematopoietic prostaglandin D synthase; assay: Inhibition human HPGDS expressed in Escherichia coli assessed as reduction in GST enzymatic activity using MCBL and glutathione incubated for 30 mins by fluorescence based assay
In short: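 Compound was preincubated 30 min with enzyme at 1.5 µg/ml in 50 mM Tris, 2 mM MgCl2, 0.1% CHAPS. MCBL (0.4 mM, added solution) and glutathione were then added, and fluorescence (ex 360/em 460) was read at once and again after 30 min. Readings were normalised to DMSO wells (0%) and a control inhibitor (100%). Values are means of at least two independent experiments.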

[6] = biological target: T1, Hematopoietic prostaglandin D synthase; assay: Inhibition fluorescein-conjugated ligand binding to human HPGDS expressed in Escherichia coli by fluorescence polarization assay
In short: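 Recombinant E. coli-expressed hH-PGDS. Displacement of a fluorescein-conjugated potent hH-PGDS inhibitor by compound was followed in dose-response by fluorescence polarization, excitation 470 nm and emission 530 nm. The assay was adapted from a commercial kit.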

Row | Structure (SMILES) | EC50 [1] [nM] | solubility [2] [µM] | Kd [3] [nM] | Kd [4] [nM] | IC50 [5] [nM] | IC50 [6] [nM]
1 | O=C(NC1CCN(CC(F)(F)F)CC1)c1ccc(-c2cccc(F)c2)nc1 | 35 | 2.6 (≈ 0.992 µg/mL) | 20 | 9.5 | 200 | 
2 | c1ccc(-c2ncc(-c3cc[nH]n3)s2)cc1 | 110 | 1.4 (≈ 0.318 µg/mL) | 300 | 51 | 23 | 
3 | COc1cccc(-c2ccc(C(=O)NC3CCN(CC(F)(F)F)CC3)cn2)c1 | 130 | 4.2 (≈ 1.65 µg/mL) | 12 | 44 | 60 | 210
4 | CC(C)(O)c1nc(-c2ccc(CNC(=O)c3cnc(-c4ccccn4)nc3)cc2)no1 | 74 |  | 35 | 23 | 70 | 
5 | CN(C)CCCC(=O)Nc1cncc(-c2cccc3[nH]ccc23)c1 |  | 84 (≈ 27.1 µg/mL) |  | 570 | 180 | 820
6 | CN(C)CCC(=O)Nc1cncc(-c2cccc3[nH]ccc23)c1 | 350 | 95 (≈ 29.3 µg/mL) | 210 | 340 | 300 | 460
7 | COCCCNC(=O)c1nc(-c2cccc3[nH]ccc23)no1 |  | 77 (≈ 23.1 µg/mL) |  | 650 | 170 | 2900
8 | O=C(CCc1cccnc1)Nc1cncc(-c2cccc3[nH]ccc23)c1 |  |  |  | 50 | 26 | 
9 | CCC(=O)Nc1cncc(-c2cccc3[nH]ccc23)c1 |  |  |  | 60 | 32 | 
10 | O=C1CC[C@@H](C(=O)Nc2cncc(-c3cccc4[nH]ccc34)c2)N1 |  |  |  | 300 | 35 | 
11 | O=C(Cn1cnnn1)Nc1cncc(-c2cccc3[nH]ccc23)c1 |  |  |  | 200 | 43 | 
12 | O=C(CCN1CCCCC1)Nc1cncc(-c2cccc3[nH]ccc23)c1 |  |  |  | 1000 | 130 | 
13 | Cn1cncc1CC(=O)Nc1cncc(-c2cccc3[nH]ccc23)c1 |  |  |  | < 20000 | 1200 | 
14 | O=C(NC1CCN(CC(F)(F)F)CC1)c1ccc(Oc2ccccc2)nc1 |  |  |  | 60 | 31 | 
15 | O=C(NC1CCN(CC(F)(F)F)CC1)c1ccc(N2CCCCC2)nc1 |  |  |  | < 100 | 48 | 
16 | O=C(NC1CCN(CC(F)(F)F)CC1)c1ccc(N2CCCC2)nc1 |  |  |  | 200 | 230 | 
17 | CN(C)c1ccc(C(=O)NC2CCN(CC(F)(F)F)CC2)cn1 |  |  |  | 14000 |  | 
18 | O=C(NC1CCN(CC(F)(F)F)CC1)c1ccc(N2CCOCC2)nc1 |  |  |  | 400 | 320 | 
19 | O=C(NC1CCN(CC(F)(F)F)CC1)c1ccc(N2CCNCC2)nc1 |  |  |  | 13000 |  | 
20 | O=C1CN(c2ccc(C(=O)NC3CCN(CC(F)(F)F)CC3)cn2)CCN1 |  |  |  | 1000 | 590 | 
21 | O=C(NC1CCN(CC(F)(F)F)CC1)c1ccc(-c2cc[nH]c(=O)c2)nc1 |  |  |  | 200 | 70 | 
22 | COc1cc(-c2ccc(C(=O)NC3CCN(CC(F)(F)F)CC3)cn2)ccn1 |  |  |  | 2000 |  | 
23 | O=C(NC1CCN(CC(F)(F)F)CC1)c1ccc(-c2cccc(=O)[nH]2)nc1 |  |  |  | 400 | 71 | 
24 | O=C(NC1CCN(CC(F)(F)F)CC1)c1ccc(-c2ccc(=O)[nH]c2)nc1 |  |  |  | 10000 |  | 
25 | NC(=O)c1ccc(-c2cccc(F)c2)nc1 |  |  | 800 |  |  | 
26 | O=C(O)c1cnn(-c2ccccc2)c1 |  |  | 140000 |  |  | 
